Experimental data reported in ChEMBL document CHEMBL4602721, “Discovery of Potent Inhibitors against P-Glycoprotein-Mediated Multidrug Resistance Aided by Late-Stage Functionalization of a 2-(4-(Pyridin-2-yl)phenoxy)pyridine Analogue” (J Med Chem, 2020).
Activity calls are given as the source filed them. The rule behind the calls is not given here.

Assays:
[1] = target: T1, Broad substrate specificity ATP-binding cassette transporter ABCG2 (Homo sapiens, UniProt Q9UNQ0); test: Reversal of ABCG2-mediated mitoxantrone resistance in human NCI-H460/MX20 cells assessed as potentiation of mitoxantrone-induced cytotoxicity by measuring change in mitoxantrone IC50 at 2.5 uM incubated for 48 hrs by SRB assay relative to mitoxantrone IC50; format: cell-based
T1 sequence (Q9UNQ0 whole entry): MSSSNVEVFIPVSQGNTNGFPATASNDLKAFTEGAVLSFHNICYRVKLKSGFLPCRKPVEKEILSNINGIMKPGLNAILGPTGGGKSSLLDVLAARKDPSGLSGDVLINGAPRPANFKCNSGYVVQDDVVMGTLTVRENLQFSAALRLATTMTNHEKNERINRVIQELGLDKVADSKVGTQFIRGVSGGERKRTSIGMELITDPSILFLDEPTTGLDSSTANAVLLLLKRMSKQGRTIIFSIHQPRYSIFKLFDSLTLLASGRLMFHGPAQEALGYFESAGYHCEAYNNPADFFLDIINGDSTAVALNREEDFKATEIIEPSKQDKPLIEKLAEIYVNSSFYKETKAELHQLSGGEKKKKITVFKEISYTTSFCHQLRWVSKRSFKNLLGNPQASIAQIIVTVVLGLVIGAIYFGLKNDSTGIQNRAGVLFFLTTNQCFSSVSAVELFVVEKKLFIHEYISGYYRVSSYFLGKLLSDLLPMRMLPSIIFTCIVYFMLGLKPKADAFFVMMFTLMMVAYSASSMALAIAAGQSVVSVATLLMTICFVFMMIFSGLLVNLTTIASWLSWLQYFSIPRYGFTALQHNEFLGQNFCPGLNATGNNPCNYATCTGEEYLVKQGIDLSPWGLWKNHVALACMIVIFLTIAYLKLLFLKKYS

[2] = Cytotoxicity against human KB-CV60 cells assessed as effect on cell proliferation at 2.5 to 5 uM measured after 48 hrs by SRB assay; format: cell-based
[3] = target: T2, ATP-dependent translocase ABCB1 (Homo sapiens, UniProt P08183); test: Reversal of ABCB1-mediated multidrug resistance in human SW620 cells assessed as reduction in Rh123 efflux at 0.01 to 0.5 uM incubated for 4 hrs by flow cytometry analysis; format: cell-based; details: sw-620, 4 h
T2 sequence (P08183 whole entry): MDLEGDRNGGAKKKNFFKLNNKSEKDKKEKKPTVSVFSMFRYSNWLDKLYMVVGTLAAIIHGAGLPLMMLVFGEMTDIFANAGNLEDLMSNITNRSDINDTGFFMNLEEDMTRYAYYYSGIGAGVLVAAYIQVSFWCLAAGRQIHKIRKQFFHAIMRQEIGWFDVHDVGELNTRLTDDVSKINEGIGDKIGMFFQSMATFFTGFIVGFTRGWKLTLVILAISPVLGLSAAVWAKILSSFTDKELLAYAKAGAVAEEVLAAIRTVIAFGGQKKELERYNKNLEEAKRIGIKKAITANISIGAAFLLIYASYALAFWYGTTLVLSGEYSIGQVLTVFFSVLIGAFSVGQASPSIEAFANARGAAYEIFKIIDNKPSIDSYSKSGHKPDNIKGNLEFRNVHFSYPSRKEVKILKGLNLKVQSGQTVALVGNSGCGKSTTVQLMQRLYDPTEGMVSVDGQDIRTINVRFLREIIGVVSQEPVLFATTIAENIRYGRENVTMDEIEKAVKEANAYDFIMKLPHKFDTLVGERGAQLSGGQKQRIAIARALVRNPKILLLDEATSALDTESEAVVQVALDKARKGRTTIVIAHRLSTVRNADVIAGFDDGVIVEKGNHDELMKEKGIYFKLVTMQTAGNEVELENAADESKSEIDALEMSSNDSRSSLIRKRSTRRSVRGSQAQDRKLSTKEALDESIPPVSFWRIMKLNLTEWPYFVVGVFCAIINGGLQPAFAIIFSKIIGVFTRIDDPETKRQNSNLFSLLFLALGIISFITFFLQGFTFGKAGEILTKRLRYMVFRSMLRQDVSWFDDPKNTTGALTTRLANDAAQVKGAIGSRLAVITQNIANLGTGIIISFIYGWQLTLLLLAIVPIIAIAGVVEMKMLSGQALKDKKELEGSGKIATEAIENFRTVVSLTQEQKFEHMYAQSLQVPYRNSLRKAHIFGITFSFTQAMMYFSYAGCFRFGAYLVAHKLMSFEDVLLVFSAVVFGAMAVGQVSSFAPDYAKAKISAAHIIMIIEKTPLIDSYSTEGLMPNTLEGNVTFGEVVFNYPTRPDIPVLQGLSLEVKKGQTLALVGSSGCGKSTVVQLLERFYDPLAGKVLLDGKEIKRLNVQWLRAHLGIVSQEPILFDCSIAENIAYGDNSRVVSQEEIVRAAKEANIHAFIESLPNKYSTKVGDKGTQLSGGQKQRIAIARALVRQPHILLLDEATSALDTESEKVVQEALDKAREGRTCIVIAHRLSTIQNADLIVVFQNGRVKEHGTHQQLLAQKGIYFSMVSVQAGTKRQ
Procedure, shortened: (§1)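 Cells pre-loaded with rhodamine 123, then efflux monitored in SW620 and SW620/AD300 cells over a range of modulator levels; mean ± SD of three independent experiments.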

[4] = target: T2, ATP-dependent translocase ABCB1; test: Binding affinity to ABCB1 in human SW620/AD300 cells assessed as increase in thermal stability of ABCB1 at 20 uM incubated for 30 to 60 mins followed by heating at 40.5 to 59.5 degC by […]; format: cell-based; details: sw620/ad300, 20 µM
SW-620 = test: Induction of Rh123 accumulation in human SW620 cells at 0.01 to 0.5 uM incubated for 4 hrs by flow cytometry; format: functional, cell-based
Procedure, shortened: (§2)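 SW620 and SW620/AD300 cells exposed to 1 μg/mL rhodamine 123 with or without modulator; intracellular Rh123 content measured; mean ± SD of three independent experiments.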

K562/A02 [5] = test: Effect on tumor size of human K562/A02 cells xenografted in BALB/c mouse at 30 mg/kg, iv administered every 2 days for 14 days measured during compound dosing by caliper method; format: ADME, organism-based; details: in vivo
Procedure, shortened: (§3)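 Mice bearing subcutaneous ABCB1-overexpressing K562/A02 xenografts treated with DOX alone, modulator alone, or combinations (verapamil as comparator) for 14 days; tumor volume measured every two days.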

[6] = target: T3, Multidrug resistance-associated protein 1 (Homo sapiens, UniProt P33527); test: Reversal of ABCC1-mediated vincristine resistance in human KB-CV60 cells assessed as potentiation of vincristine-induced cytotoxicity by measuring change in vincristine IC50 at 2.5 uM incubated for 48 hrs by SRB assay relative to vincristine IC50; format: cell-based
T3 sequence (P33527 whole entry): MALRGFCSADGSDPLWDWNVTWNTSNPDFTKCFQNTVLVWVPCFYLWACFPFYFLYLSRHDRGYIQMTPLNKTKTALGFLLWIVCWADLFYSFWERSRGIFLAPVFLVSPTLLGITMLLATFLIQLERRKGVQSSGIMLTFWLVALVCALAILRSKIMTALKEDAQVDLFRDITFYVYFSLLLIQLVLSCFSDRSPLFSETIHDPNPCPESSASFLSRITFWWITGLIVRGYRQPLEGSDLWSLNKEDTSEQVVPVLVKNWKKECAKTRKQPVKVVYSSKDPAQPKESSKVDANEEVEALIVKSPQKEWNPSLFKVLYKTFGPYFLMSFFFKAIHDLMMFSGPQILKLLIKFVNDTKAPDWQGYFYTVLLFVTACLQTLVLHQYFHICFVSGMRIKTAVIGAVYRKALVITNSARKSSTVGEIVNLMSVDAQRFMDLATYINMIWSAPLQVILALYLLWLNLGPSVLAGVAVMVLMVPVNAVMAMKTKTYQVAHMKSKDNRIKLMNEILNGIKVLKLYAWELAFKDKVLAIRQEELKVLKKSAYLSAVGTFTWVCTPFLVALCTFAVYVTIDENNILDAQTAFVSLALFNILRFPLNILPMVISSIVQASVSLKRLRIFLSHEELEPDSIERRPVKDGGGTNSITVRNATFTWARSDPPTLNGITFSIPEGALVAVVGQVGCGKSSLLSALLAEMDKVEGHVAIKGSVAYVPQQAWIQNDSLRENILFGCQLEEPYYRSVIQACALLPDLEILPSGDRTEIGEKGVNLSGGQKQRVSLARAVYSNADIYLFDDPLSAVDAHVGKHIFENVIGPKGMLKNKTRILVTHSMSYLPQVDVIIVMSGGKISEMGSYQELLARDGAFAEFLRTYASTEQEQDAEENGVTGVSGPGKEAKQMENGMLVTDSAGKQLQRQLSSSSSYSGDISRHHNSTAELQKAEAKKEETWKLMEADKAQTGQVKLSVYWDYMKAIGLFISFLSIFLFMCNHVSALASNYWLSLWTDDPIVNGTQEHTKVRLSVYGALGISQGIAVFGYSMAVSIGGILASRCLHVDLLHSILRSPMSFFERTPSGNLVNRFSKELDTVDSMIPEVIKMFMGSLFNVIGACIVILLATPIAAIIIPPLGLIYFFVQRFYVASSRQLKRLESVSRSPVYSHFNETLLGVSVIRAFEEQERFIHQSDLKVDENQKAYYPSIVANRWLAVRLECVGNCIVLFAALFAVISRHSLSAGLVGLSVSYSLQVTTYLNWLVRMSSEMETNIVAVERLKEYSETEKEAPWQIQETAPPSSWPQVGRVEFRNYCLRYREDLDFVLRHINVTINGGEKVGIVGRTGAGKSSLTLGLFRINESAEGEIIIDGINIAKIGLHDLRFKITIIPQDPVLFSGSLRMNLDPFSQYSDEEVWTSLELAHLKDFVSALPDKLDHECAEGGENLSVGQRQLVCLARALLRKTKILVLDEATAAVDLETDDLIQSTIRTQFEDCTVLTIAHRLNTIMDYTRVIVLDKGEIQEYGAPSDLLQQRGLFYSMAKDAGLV
Procedure, shortened: (§4)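 ABCC1-overexpressing KB-CV60 cells: vincristine IC50 determined alone or with modulator at 2.5 or 5 μM; MK571 25 μM reference; reversal fold calculated as IC50 ratio without/with modulator.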

[7] = target: T1, Broad substrate specificity ATP-binding cassette transporter ABCG2; test: Reversal of ABCG2-mediated mitoxantrone resistance in human NCI-H460/MX20 cells assessed as potentiation of mitoxantrone-induced cytotoxicity by measuring change in mitoxantrone IC50 at 5 uM incubated for 48 hrs by SRB assay relative to mitoxantrone IC50; format: cell-based
[8] = target: T2, ATP-dependent translocase ABCB1; test: Reversal of Pgp-mediated DOX resistance in human SW620/AD300 cells assessed as potentiation of DOX-induced cytotoxicity by measuring change in DOX IC50 at 1 uM incubated for 48 hrs by SRB assay relative to DOX alone; format: cell-based; details: sw620/ad300, 48 h
[9] = Cytotoxicity against human NCI-H460/MX20 cells assessed as effect on cell proliferation at 2.5 to 5 uM measured after 48 hrs by SRB assay; format: cell-based
[10] = target: T2, ATP-dependent translocase ABCB1; test: Reversal of ABCB1-mediated multidrug resistance in human SW620/AD300 cells assessed as reduction in Rh123 efflux incubated for 4 hrs by flow cytometry analysis; format: cell-based; details: sw620/ad300, 4 h; procedure, shortened: as §1
[11] = target: T2, ATP-dependent translocase ABCB1; test: Reversal of ABCB1-mediated multidrug resistance in human SW620/AD300 cells assessed as increase in Rh123 accumulation at 0.01 to 0.5 uM incubated for 4 hrs by flow cytometry; format: cell-based; details: sw620/ad300, 4 h; procedure, shortened: as §2
K562/A02 [12] = test: Potentiation of DOX-induced anti tumor activity against human K562/A02 cells xenografted in BALB/c mouse assessed as tumor size at 30 mg/kg, iv administered every 2 days for 14 days measured during compound dosing by caliper method (reference value: 610 mm3); format: functional; procedure, shortened: as §3
[13] = target: T2, ATP-dependent translocase ABCB1; test: Reversal of Pgp-mediated DOX resistance in human SW620/AD300 cells assessed as potentiation of DOX-induced cytotoxicity by measuring inhibition of cell proliferation at 1 uM incubated for 48 hrs by SRB assay (reference value: 5.3 +/- 3 %); format: cell-based
SW620/AD300 = test: Downregulation of ABCB1 expression in human SW620/AD300 cells at 1 to 5 uM incubated for 48 hrs by Western blot analysis; format: functional, cell-based
Procedure, shortened: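 SW620 and SW620/AD300 cells compared for ABCB1 level; SW620/AD300 treated at 0, 1.0, 2.0 or 5.0 μM for 48 h, then ABCB1 protein assessed.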

[14] = target: T3, Multidrug resistance-associated protein 1; test: Reversal of ABCC1-mediated vincristine resistance in human KB-CV60 cells assessed as potentiation of vincristine-induced cytotoxicity by measuring change in vincristine IC50 at 5 uM incubated for 48 hrs by SRB assay relative to vincristine IC50; format: cell-based; procedure, shortened: as §4
[15] = Cytotoxicity against human SW620/AD300 cells assessed as cell growth inhibition at 10 uM incubated for 48 hrs by SRB assay relative to control; format: cell-based; details: read-out: GI
K562/A02 [16] = test: Potentiation of DOX-induced anti tumor activity against human K562/A02 cells xenografted in BALB/c mouse assessed as reduction in tumor weight at 30 mg/kg, iv administered every 2 days for 14 days measured 24 hrs post-last dose; format: functional, organism-based
Procedure, shortened: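 K562/A02 subcutaneous xenograft mice treated 14 days with DOX with or without modulator; tumors excised and weighed at Day 14.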

With `COc1cc2c(cc1OC)CN(CCc1ccc(NC(=O)/C=C/c3ccc(Oc4ccc(-c5ccccn5)c(Cl)c4)nc3)cc1)CC2` the “fold change (FC)” value [1] was 0.99, the Activity [2] was “Non-Toxic” and the Activity [3] was “Not Active”. The Activity [4] was “Active”, the Activity (SW-620) was “inactive” and the Activity (K562/A02 [5]) was “Non-Toxic”. For the same compound, the “fold change (FC)” value [6] was 1.12, the “fold change (FC)” value [7] was 2.32 and the “fold change (FC)” value [8] was 59.63. The Activity [9] was “Non-Toxic”, the Activity [10] was “Dose-dependent effect” and the Activity [11] was “Active”. For the same compound, the Activity (K562/A02 [12]) was 437 mm3, the inhibition at 1 µM [13] was 60.3% and the Activity (SW620/AD300) was “inactive”. The “fold change (FC)” value [14] was 1.43, the inhibition at 48 h, 10 µM [15] was 9.7% and the Activity (K562/A02 [16]) was “Active”.
